Data on three compounds can be found in ChEMBL document CHEMBL1144020, “Development of prodrug 4-chloro-3-(5-methyl-3-{[4-(2-pyrrolidin-1-ylethoxy)phenyl]amino}-1,2,4-benzotriazin-7-yl)phenyl benzoate (TG100801): a topically administered therapeutic candidate in clinical trials for the treatment of age-related macular degeneration” (J Med Chem, 2008).

A short description of series [1]: Stability at 120 degC after 1 hr. The series is classed as physicochemical. As to conditions: read-out: Stability. The gist of the method: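 Prodrugs at 0.5% in 0.5% HPMC/5% dextrose, pH 6.7, in closed vials, autoclaved at 120 °C for 1 h. After cooling, percent remaining was assessed by reverse-phase HPLC with diode-array and ELSD detection.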
Series [2] is described as follows: Stability in Dutch-belted rabbit eye assessed as hydrolysis rate. The series is classed as ADME, tissue-based, Oryctolagus cuniculus. The method in brief: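 Two Dutch-Belted rabbit eyeballs were homogenized in 1× RIPA buffer. Prodrug (from 1 mg/mL DMSO stock) was added to a final 5 µg/mL and kept at 37 °C, sampled at 0, 0.25, 1, 2 and 6 h. Controls were prodrug in RIPA buffer for 120 min at 37 °C. Supernatants were analyzed by LC/MS/MS for prodrug and released parent phenol.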

The species named for series [3] is Mus musculus. Put plainly: Tmax in C57BL/6 mouse cornea assessed as 4-chloro-3-{5-methyl-3-[4-(2-pyrrolidin-1-yl-ethoxy)phenylamino]benzo[1,2,4]triazin-7-yl}phenol at 172 nM instilled per eye. The series is classed as ADME, organism-based. As to conditions: in vivo, topical_or_ocular, 0.172 µM. The gist of the method:
(§1)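 Male C57BL/6 mice got one 10 µL eye drop of prodrug (100 µg, 172 nmol per eye). Composite sampling at 0.5, 1, 3, 7 and 24 h post-instillation. Cornea, retina and pooled sclera/choroid were collected, with plasma at euthanasia. Tissues were homogenized in RIPA and extracted with acetonitrile. Prodrug and parent were measured by LC/MS/MS against matrix standards; AUC by linear trapezoidal rule on means.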

Series [4] can be described thus: Tmax in C57BL/6 mouse choroid/sclera at 172 nM instilled per eye. The series is classed as ADME, organism-based. As to conditions: topical or ocular, 172 nM per eye. The method in brief: as §1
For series [5], the species on record is Mus musculus. In words: Cmax in C57BL/6 mouse cornea assessed as 4-chloro-3-{5-methyl-3-[4-(2-pyrrolidin-1-yl-ethoxy)phenylamino]benzo[1,2,4]triazin-7-yl}phenol at 172 nM instilled per eye. The series is classed as ADME, organism-based. Details: dose 172 nM, route ophthalmic. The note with it: in vivo, topical_or_ocular, 0.172 µM. The gist of the method: as §1

The target of series [6] is Tyrosine-protein kinase Yes (Homo sapiens, UniProt P07947). Put plainly: Inhibition of YES.
Sequence of Tyrosine-protein kinase Yes (P07947 whole entry): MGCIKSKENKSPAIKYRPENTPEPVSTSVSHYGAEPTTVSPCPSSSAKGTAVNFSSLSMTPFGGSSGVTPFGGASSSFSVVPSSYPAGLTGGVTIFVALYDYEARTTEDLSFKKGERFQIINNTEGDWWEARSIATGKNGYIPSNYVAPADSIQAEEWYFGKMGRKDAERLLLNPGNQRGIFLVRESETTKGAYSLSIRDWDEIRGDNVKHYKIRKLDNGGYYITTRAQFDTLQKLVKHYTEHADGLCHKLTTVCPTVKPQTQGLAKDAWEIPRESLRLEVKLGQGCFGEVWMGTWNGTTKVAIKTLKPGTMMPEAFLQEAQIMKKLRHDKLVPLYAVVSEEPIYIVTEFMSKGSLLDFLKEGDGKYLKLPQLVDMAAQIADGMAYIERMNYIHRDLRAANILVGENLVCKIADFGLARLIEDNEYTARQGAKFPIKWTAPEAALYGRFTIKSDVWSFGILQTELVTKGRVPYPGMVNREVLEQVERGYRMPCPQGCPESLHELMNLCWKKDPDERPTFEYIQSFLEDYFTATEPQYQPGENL
The nature of series [7]: Plasma concentration in C57BL/6 mouse after 24 hrs. The format is ADME, organism-based.
The species entered for series [8] is Mus musculus. Put plainly: Cmax in C57BL/6 mouse choroid/sclera assessed as 4-chloro-3-{5-methyl-3-[4-(2-pyrrolidin-1-yl-ethoxy)phenylamino]benzo[1,2,4]triazin-7-yl}phenol at 172 nM instilled per eye. The series is classed as ADME, organism-based. Details: dose 172 nM, route ophthalmic. As to conditions: in vivo, topical_or_ocular, 0.172 µM. The gist of the method: as §1

The target of series [9] is Proto-oncogene tyrosine-protein kinase Src (Homo sapiens, UniProt P12931). Put plainly: Inhibition of Src.
Sequence of Proto-oncogene tyrosine-protein kinase Src (P12931 2-536 limits assumed): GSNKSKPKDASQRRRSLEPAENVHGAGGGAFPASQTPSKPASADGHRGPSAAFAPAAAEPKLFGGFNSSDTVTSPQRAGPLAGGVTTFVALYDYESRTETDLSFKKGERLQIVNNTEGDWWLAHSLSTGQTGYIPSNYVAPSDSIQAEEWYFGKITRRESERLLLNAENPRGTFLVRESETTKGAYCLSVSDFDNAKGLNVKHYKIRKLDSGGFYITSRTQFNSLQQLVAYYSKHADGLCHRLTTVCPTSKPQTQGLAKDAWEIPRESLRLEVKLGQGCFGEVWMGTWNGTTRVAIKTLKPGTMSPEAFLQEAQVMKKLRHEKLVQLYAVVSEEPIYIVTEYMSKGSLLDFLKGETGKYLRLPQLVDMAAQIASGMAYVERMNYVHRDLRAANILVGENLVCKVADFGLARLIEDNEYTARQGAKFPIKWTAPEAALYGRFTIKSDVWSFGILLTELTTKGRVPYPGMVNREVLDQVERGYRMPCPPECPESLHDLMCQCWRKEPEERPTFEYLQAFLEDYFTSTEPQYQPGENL
The species entered for series [10] is Mus musculus. In words: Tmax in C57BL/6 mouse plasma assessed as 4-chloro-3-{5-methyl-3-[4-(2-pyrrolidin-1-yl-ethoxy)phenylamino]benzo[1,2,4]triazin-7-yl}phenol at 172 nM instilled per eye. The format is ADME, organism-based. As to conditions: in vivo, topical_or_ocular, 0.172 µM. The method in brief: as §1
For series [11], the species on record is Mus musculus. In words: Cmax in C57BL/6 mouse plasma assessed as 4-chloro-3-{5-methyl-3-[4-(2-pyrrolidin-1-yl-ethoxy)phenylamino]benzo[1,2,4]triazin-7-yl}phenol at 172 nM instilled per eye. The format is ADME, organism-based. Also noted: dose 172 nM, route ophthalmic. The note with it: in vivo, topical_or_ocular, 0.172 µM. The gist of the method: as §1

Series [12] relates to Mus musculus. Put plainly: Reduction of bruch's membrane rupture in laser-induced choroidoal neovascularization in mouse administered topically at 0.61% w/v after 14 days relative to control. The format is functional. Also noted: scale not given: the % may be the effect or the level left. The method in brief:
(§2)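 Laser rupture of Bruch's membrane in female C57BL/6J mice aged 4–5 weeks, ketamine-anesthetized; only bubble-forming burns were counted. Eight mice/group got one 10 µL drop of vehicle, 0.61% or 1.83% w/v prodrug t.i.d., 4 h apart, with the fellow eye untreated; a fourth group had no treatment. On day 14, mice were perfused with fluorescein-dextran and CNV area was measured on choroidal flatmounts. Linear mixed model with Dunnett adjustment.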

The species entered for series [13] is Mus musculus. Put plainly: AUC (0 to 24 hrs) in C57BL/6 mouse retina assessed as 4-chloro-3-{5-methyl-3-[4-(2-pyrrolidin-1-yl-ethoxy)phenylamino]benzo[1,2,4]triazin-7-yl}phenol at 172 nM instilled per eye. The format is ADME, organism-based. Also noted: time < 24 hr, dose 172 nM, route ophthalmic. As to conditions: in vivo, topical_or_ocular, 0.172 µM. The gist of the method: as §1

Series [14] is filed under the species Mus musculus. In words: AUC (0 to 24 hrs) in C57BL/6 mouse cornea assessed as 4-chloro-3-{5-methyl-3-[4-(2-pyrrolidin-1-yl-ethoxy)phenylamino]benzo[1,2,4]triazin-7-yl}phenol at 172 nM instilled per eye. The format is ADME, organism-based. Also noted: time < 24 hr, dose 172 nM, route ophthalmic. The note with it: in vivo, topical_or_ocular, 0.172 µM. The method in brief: as §1

A short description of series [15]: Cmax in C57BL/6 mouse choroid/sclera at 172 nM instilled per eye. The format is ADME, organism-based. The note with it: topical or ocular, 172 nM per eye. Also noted: dose 172 nM, route ophthalmic. The gist of the method:
as §1

Series [16] can be described thus: Tmax in C57BL/6 mouse retina at 172 nM instilled per eye. The format is ADME, organism-based. The note with it: topical or ocular, 172 nM per eye. The gist of the method: as §1
Series [17] is filed under the species Mus musculus. In words: Tmax in C57BL/6 mouse choroid/sclera assessed as 4-chloro-3-{5-methyl-3-[4-(2-pyrrolidin-1-yl-ethoxy)phenylamino]benzo[1,2,4]triazin-7-yl}phenol at 172 nM instilled per eye. The note with it: in vivo, topical_or_ocular, 0.172 µM. The format is ADME, organism-based. The gist of the method:
as §1

In series [18] the test system is Mus musculus. Put plainly: Reduction of bruch's membrane rupture in laser-induced choroidoal neovascularization in mouse administered topically at 1.83% w/v after 14 days relative to control. The series is classed as functional. Details: scale not given: the % may be the effect or the level left. The method in brief: as §2
The species named for series [19] is Mus musculus. Put plainly: AUC (0 to 24 hrs) in C57BL/6 mouse choroid/sclera assessed as 4-chloro-3-{5-methyl-3-[4-(2-pyrrolidin-1-yl-ethoxy)phenylamino]benzo[1,2,4]triazin-7-yl}phenol at 172 nM instilled per eye. The note with it: in vivo, topical_or_ocular, 0.172 µM. The series is classed as ADME, organism-based. Details: dose 172 nM, time < 24 hr, route ophthalmic. The method in brief:
as §1

Series [20] has as its system Mus musculus. Put plainly: Reduction of VEGF-induced retinal leak in BALB/c mouse administered topically at 210 nM q.d. Also noted: scale not given: the % may be the effect or the level left. The format is functional.
The nature of series [21]: Cmax in C57BL/6 mouse cornea at 172 nM instilled per eye. The series is classed as ADME, organism-based. Also noted: dose 172 nM, route ophthalmic. As to conditions: topical or ocular, 172 nM per eye. The gist of the method: as §1
The species entered for series [22] is Mus musculus. Put plainly: Tmax in C57BL/6 mouse retina assessed as 4-chloro-3-{5-methyl-3-[4-(2-pyrrolidin-1-yl-ethoxy)phenylamino]benzo[1,2,4]triazin-7-yl}phenol at 172 nM instilled per eye. The series is classed as ADME, organism-based. The note with it: in vivo, topical_or_ocular, 0.172 µM. The method in brief:
as §1

The nature of series [23]: Tmax in C57BL/6 mouse cornea at 172 nM instilled per eye. The series is classed as ADME, organism-based. The note with it: topical or ocular, 172 nM per eye. The gist of the method: as §1
Series [24] has as its target Vascular endothelial growth factor receptor 2 (Homo sapiens, UniProt P35968). In words: Inhibition of VEGFR2.
Series [25] can be described thus: Cmax in C57BL/6 mouse retina at 172 nM instilled per eye. Details: dose 172 nM, route ophthalmic. The format is ADME, organism-based. The note with it: topical or ocular, 172 nM per eye. The gist of the method:
as §1

The nature of series [26]: AUC (0 to 24 hrs) in C57BL/6 mouse cornea at 172 nM instilled per eye. Details: time < 24 hr, dose 172 nM, route ophthalmic. The note with it: topical or ocular, 172 nM per eye. The format is ADME, organism-based. The method in brief:
as §1

Series [27] can be described thus: AUC (0 to 24 hrs) in C57BL/6 mouse retina at 172 nM instilled per eye. Also noted: dose 172 nM, time < 24 hr, route ophthalmic. The series is classed as ADME, organism-based. The note with it: topical or ocular, 172 nM per eye. The gist of the method: as §1
Series [28] is filed under the species Mus musculus. Put plainly: Cmax in C57BL/6 mouse retina assessed as 4-chloro-3-{5-methyl-3-[4-(2-pyrrolidin-1-yl-ethoxy)phenylamino]benzo[1,2,4]triazin-7-yl}phenol at 172 nM instilled per eye. Also noted: dose 172 nM, route ophthalmic. The series is classed as ADME, organism-based. As to conditions: in vivo, topical_or_ocular, 0.172 µM. The gist of the method:
as §1

A short description of series [29]: AUC (0 to 24 hrs) in C57BL/6 mouse choroid/sclera at 172 nM instilled per eye. The series is classed as ADME, organism-based. Details: dose 172 nM, time < 24 hr, route ophthalmic. The note with it: topical or ocular, 172 nM per eye. The gist of the method: as §1

Sequence of Vascular endothelial growth factor receptor 2 (P35968 whole entry): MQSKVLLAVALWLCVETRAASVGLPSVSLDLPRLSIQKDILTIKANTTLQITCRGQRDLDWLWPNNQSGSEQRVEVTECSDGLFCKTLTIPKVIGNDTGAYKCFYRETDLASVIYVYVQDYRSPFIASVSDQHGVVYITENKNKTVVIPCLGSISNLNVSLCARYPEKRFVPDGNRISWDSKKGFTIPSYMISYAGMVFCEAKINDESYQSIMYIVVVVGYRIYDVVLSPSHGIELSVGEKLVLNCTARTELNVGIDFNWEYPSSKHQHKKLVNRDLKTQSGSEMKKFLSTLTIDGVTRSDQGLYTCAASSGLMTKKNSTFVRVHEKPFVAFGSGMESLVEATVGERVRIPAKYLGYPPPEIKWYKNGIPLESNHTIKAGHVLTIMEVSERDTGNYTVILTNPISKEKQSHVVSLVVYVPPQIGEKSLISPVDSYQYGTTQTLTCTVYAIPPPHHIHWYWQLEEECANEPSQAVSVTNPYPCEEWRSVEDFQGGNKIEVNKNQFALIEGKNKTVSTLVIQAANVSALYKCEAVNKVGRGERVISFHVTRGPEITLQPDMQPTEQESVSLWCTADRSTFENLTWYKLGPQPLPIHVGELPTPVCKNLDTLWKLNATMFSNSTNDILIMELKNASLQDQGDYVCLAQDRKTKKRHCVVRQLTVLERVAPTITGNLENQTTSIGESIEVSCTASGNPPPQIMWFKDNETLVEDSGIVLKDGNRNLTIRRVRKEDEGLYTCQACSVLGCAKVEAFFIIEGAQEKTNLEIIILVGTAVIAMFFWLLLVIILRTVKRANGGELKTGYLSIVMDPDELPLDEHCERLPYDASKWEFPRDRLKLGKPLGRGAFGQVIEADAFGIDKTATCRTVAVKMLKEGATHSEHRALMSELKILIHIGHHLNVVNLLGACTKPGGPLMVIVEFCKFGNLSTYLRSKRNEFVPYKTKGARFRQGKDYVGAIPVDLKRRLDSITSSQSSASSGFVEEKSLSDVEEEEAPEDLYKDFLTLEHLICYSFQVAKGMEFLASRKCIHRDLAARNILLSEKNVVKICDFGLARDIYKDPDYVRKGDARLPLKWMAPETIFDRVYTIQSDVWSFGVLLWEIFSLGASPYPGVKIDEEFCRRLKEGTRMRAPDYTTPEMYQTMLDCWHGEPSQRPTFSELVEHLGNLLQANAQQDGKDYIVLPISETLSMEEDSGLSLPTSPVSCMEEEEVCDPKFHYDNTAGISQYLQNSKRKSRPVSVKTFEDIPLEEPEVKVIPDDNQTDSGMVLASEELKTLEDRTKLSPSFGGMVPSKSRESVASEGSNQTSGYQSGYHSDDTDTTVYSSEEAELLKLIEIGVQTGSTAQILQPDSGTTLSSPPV

As to `Cc1cc(-c2cc(OC(=O)c3c(Cl)cccc3Cl)ccc2Cl)cc2nnc(Nc3ccc(OCCN4CCCC4)cc3)nc12`, the remaining at 1 h in [1] was greater than 90%. For the same compound, the Stability in [2] was determined as 1.7 ng/mL/h.
For `Cc1cc(-c2cc(OC(=O)c3ccc(CN4CCOCC4)cc3)ccc2Cl)cc2nnc(Nc3ccc(OCCN4CCCC4)cc3)nc12`, the remaining at 1 h in series [1] was greater than 90%.
The term Tmax denotes the time from dosing to the highest level. The term Cmax denotes the maximum level reached in the sampled fluid or tissue. In general, IC50 refers to the concentration at which inhibition is half-maximal. By AUC is commonly meant the area under the concentration-time curve, a measure of exposure. A word on the AUC(0-t): it is exposure summed from dosing to a finite time, without extrapolation to infinity. For the compound `Cc1cc(-c2cc(OC(=O)c3ccccc3)ccc2Cl)cc2nnc(Nc3ccc(OCCN4CCCC4)cc3)nc12` [TG100-801], the Tmax in the series listed under Mus musculus [3] was 7 h; in the series listed under Mus musculus [10] it was 24 h; in the series listed under Mus musculus [17], 24 h; in the series listed under Mus musculus [22], 24 h. Also, the Tmax at 0.172 µM in series [4], in [16] and in series [23] was 24 h each time. The Cmax in the series listed under Mus musculus [5] was 33 µM; in the series listed under Mus musculus [8] it was 29 µM; in the series listed under Mus musculus [11] it was 0.005 µM; in the series listed under Mus musculus [28] it was 2.4 µM. The figures for the half-inhibitory concentration (IC50) in series [6], in series [9] and in series [24] were no less than 2.5 µM, no less than 10 µM and no less than 10 µM, respectively. In series [7], this compound gave a concentration at 24 h of less than 1 ng/mL. Besides, the remaining at 1 h in [1] was greater than 90%. The values for the Activity in the series on Mus musculus [12], in the series with Mus musculus [18] and in the series on Mus musculus [20] were 46%, 35% and 100%, respectively. Also, the AUC in the series filed under Mus musculus [13] stood at 35000 ng·h/mL; in the series listed under Mus musculus [14], 670000 ng·h/mL; in the series filed under Mus musculus [19] it was 540000 ng·h/mL. In addition, the Cmax at 0.172 µM was determined as 27 µM in series [15], 3.7 µM in series [21] and 5.3 µM in series [25]. In [2], the Stability turned out to be 288 ng/mL/h. Besides, the figures for the AUC(0-t) at 24 h, 0.172 µM in series [26], in series [27] and in series [29] were 55000 ng·h/mL, 63000 ng·h/mL and 430000 ng·h/mL, respectively.
